# Screening results deposited in PubChem BioAssay by several laboratories.
# Only some compounds are listed: those with a hit (about 1.3% of all), similar ones and a draw of the others.
# Hep lipid drop = modulators of hepatic lipid droplet formation; AML12 mouse hepatocytes, oleate lipid droplets, BODIPY imaging; inhibition, % at 6.5 µM; actives 0.4% (n = 240,000);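 active means lipid droplet intensity inhibited by at least 50%, with more than 500 cells counted; inconclusive means wells with under 300 cells, treated as cytotoxic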
#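 Material – mouse AML12 hepatocyte cell line, fixed after treatment · Compound dosing – one dose, 6.5 µM compound · Times – compound with oleate, overnight · Measured by – Image-based BODIPY and DAPI two-channel analysis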
# HCV core dimer = HCV core protein dimerization inhibition; TR-FRET GST/Flag-core106 dimerization, 1536-well; inhibition, % at 5 µM; actives 0.33% (n = 300,000); AID 1899;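 active means inhibition above the mean of all tested compounds plus 3 SD, set per screening campaign, cut at about 45% in these data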
#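 test system = GST/Flag-tagged HCV core106 proteins | probe or stimulus = Eu donor and XL665 acceptor anti-tag antibodies | times = compound-protein-antibody incubation 4 h at 22.5 °C | signal = TR-FRET, excitation 340 nm, emission 617 and 671 nm | measure = percent inhibition of core106 dimerization signal | controls = wells lacking GST-core106 and wells with excess unlabelled core106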
# HCV NS3 hel inh = blocks Hepatitis C virus NS3 helicase unwinding; NS3 helicase DNA unwinding, Cy5 molecular beacon fluorescence; inhibition, % at 10.9 µM; actives 0.56% (n = 290,000); AID 1800;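 active means inhibition above the mean of all tested compounds plus 3 SD, set per campaign, cut at about 35% in these data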;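 further: 0% = DMSO wells and 100% = thioflavine S control wells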
#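 System: NS3 helicase fragment of HCV / Schedule: 1 h at 25 °C / Control set: DMSO alone as 0% and 110 µM thioflavine S as 100% / Reagent: Cy5/quencher beacon DNA duplex and ATP to start / Technique: Cy5 fluorescence / Replication: singlicate / Evaluation: % inhibition of end-to-start signal ratio versus controls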
# TbMetRS inhib = blocks T. brucei methionyl-tRNA synthetase activity; actives 0.4% (n = 360,000); purified T. brucei MetRS, ATP depletion, Kinase-Glo luminescence; inhibition, % at 11.9 µM;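 active means inhibition above a per-plate cutoff of the control wells' mean inhibition plus 3 SD, cut at about 5.5% in these data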;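 further: 0% = DMSO wells median and 100% = median of wells with control inhibitor compound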
#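 Measured by: Kinase-Glo luciferase luminescence reporting remaining unconsumed ATP. Material: purified T. brucei MetRS enzyme. Doses: 11.9 µM compound single dose, 0.9% DMSO. Medium: HEPES buffer containing pyrophosphatase, BSA, spermine, DTT. Times: 15 min preincubation, 2 h reaction, all 25 °C. Reagent: methionine, ATP and bulk E. coli tRNA.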
# TbMetRS confirm = Trypanosoma brucei MetRS inhibition confirmed | shares compounds with TbMetRS inhib | T. brucei MetRS enzyme, luminescence (ATP depletion) | inhibition, % at 11.9 µM | actives 93% (n = 1,400) | AID 624412; in the data active means inhibition above about 7%
# Jurkat tox = counter-screen for T. brucei MetRS inhibitors: Jurkat cell cytotoxicity. Jurkat cells viability, ATP luminescence. shares compounds with TbMetRS inhib. actives 12% (n = 1,400). inhibition, % at 8.3 µM; in the data active means inhibition above about 15%;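 further: 0% = vehicle and 100% = reference inhibitor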
# TbMetRS FP orth = orthogonal test for Trypanosoma brucei MetRS inhibitors; shares compounds with TbMetRS inhib; purified T. brucei MetRS, fluorescence polarization; inhibition, % at 11.9 µM; actives 44% (n = 1,400); AID 651607; in the data active means inhibition above about 17%;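 further: 0% = vehicle wells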
# An asterisk follows results filed as active; ? = inconclusive; / = not tested or not shown.
SMILES,Hep lipid drop,HCV core dimer,HCV NS3 hel inh,TbMetRS inhib,TbMetRS confirm,Jurkat tox,TbMetRS FP orth
CC1CCN(C(=O)CSCC(=O)Nc2nc(-c3cccs3)cs2)CC1,46.8,8.0,-7.8,0.1,/,/,/
Cc1cccc(NC(=O)Cn2c(/C=C/c3ccccc3)nc3ccccc32)c1,-23.3,10.7,-3.5,10.4*,18.9*,-0.3,9.6
Cc1ccc(NC(=O)Cn2c(=O)c(C)nc3ccccc32)cc1,-18.7,-0.7,-13.2,-0.6,/,/,/
O=C1C2C3C=CC(CC3)C2S(=O)(=O)C2C3C=CC(CC3)C12 (stereo not drawn),/,/,/,-0.1,/,/,/
Fc1ccccc1NC(=S)NCCc1cccc(Cl)c1,-20.6,/,1.6,6.0*,17.1*,5.8,8.9
Nc1ncc(Br)cc1S(=O)(=O)NCCC(=O)Nc1cccc(Cl)c1,/,1.2,-10.3,10.5*,17.2*,0.2,8.6
CC(c1ccccc1)N(NC(=O)C(O)(c1ccccc1)c1ccccc1)C(=O)c1ccccc1 (stereo not drawn),/,-1.8,10.2,0.3,/,/,/
O=C(Nn1c(O)c(C=C2N=c3ccccc3=N2)sc1=S)c1ccc(Cl)cc1,-10.9,-4.5,5.0,6.4*,21.0*,5.5,30.1*
CNCCCNCc1ccc(SC)cc1,10.2,/,0.6,/,/,/,/
CN(CC(=O)Nc1ccc(Cl)cc1)C(=O)CCc1c[nH]c2ccccc12,0.7,6.0,-24.9,33.8*,54.5*,0.1,23.0*
Cc1ccc(N2C(=O)CC(N(CCc3ccccc3)C(=S)Nc3ccc(N(C)C)cc3)C2=O)cc1 (stereo not drawn),/,9.4,-6.1,73.9*,45.8*,10.3,28.5*
CCCn1c(C(C)Nc2nc(-c3cc(Cl)c(N)c(Cl)c3)cs2)nc2cc(Cl)c(N3CCCCC3)cc21 (stereo not drawn),/,12.7,25.1,-0.2,/,/,/
CC(NC(=O)c1ccco1)C(=O)N1CCc2ccccc2C1 (stereo not drawn),-1.2,-0.7,11.5,-0.8,/,/,/
CCSc1nsc(NC(=O)Nc2ccccc2F)n1,6.2,4.6,5.2,7.0*,12.7*,4.6,5.9
CCn1c(CNC(=O)c2cccc(C)c2)nnc1SCC(=O)N1CCOCC1,13.4,10.0,-2.2,-0.4,/,/,/
COc1ccc(/C=N/OCC(=O)N2CCCC2)c(OC)c1,-9.6,1.8,-4.8,-1.3,/,/,/
Cc1ccc(NC(=O)CN(C)C(=O)Cc2ccc(Cl)cc2Cl)cc1,-15.3,-3.2,0.5,53.8*,66.9*,-2.5,42.0*
O=C(c1c[nH]c2ccccc12)C(Cl)c1ccccc1 (stereo not drawn),2.6,2.1,-1.9,24.7*,45.4*,45.4*,23.5*
Cc1ccc(S(=O)(=O)N2[C@@H](CO)CO[C@H]2CC(=O)OCc2ccccc2)cc1,/,/,/,-0.9,/,/,/
COC(=O)c1ccc(N2CCN(C)CC2)c(NC(=O)c2ccc(Br)o2)c1,24.5,-1.4,5.7,1.2,/,/,/
Cc1ccc(NC(=O)C2CCN(S(=O)(=O)c3ccc4c(c3)OCCO4)CC2)c(O)c1,/,0.7,/,-0.5,/,/,/
O=[N+]([O-])c1c(NCCCO)cc(SCc2ccco2)c2nonc12,-1.9,9.8,24.6,1.9,/,/,/
O=C(NCc1cccc(Cl)c1)c1ccc2c(c1)SC1=NS(=O)(=O)CCN12,/,3.2,14.9,6.1*,15.0*,0.9,6.4
Cc1[nH]c2ccccc2c1/C=N/Nc1ccc([N+](=O)[O-])cc1,4.1,-22.9,-12.3,9.6*,12.2*,9.1,71.0*
COc1ccccc1CN1CCc2c([nH]c3ccccc23)C1,1.7,-7.7,-23.8,15.7*,31.4*,14.9,12.1
SMILES,Hep lipid drop,HCV core dimer,HCV NS3 hel inh,TbMetRS inhib,TbMetRS confirm,Jurkat tox,TbMetRS FP orth
O=C(NCc1nc2ccccc2[nH]1)C1=C[C@H](c2ccc(Br)cc2)C[C@H](OCc2ccc(CO)cc2)O1,-0.4,3.4,-20.1,65.9*,98.2*,-3.5,74.6*
CN(CC(=O)Nc1ccc(Cl)c(C(F)(F)F)c1)C(=O)c1ccc2c(c1)NC(=O)CS2,/,/,/,6.6*,16.5*,-4.1,8.1
Oc1ccc(Cl)cc1C=Nc1ccccc1Br,-5.2,9.6,2.1,0.1,/,/,/
CCc1ccc(C2C(=O)c3ccccc3C2=O)cc1,/,-12.3,/,6.3*,3.0,6.7,-7.2
OC(c1cc(F)cc(Cl)c1)c1ncc(-c2ccc3ccccc3c2)[nH]1 (stereo not drawn),/,/,/,76.5*,92.0*,9.2,75.0*
COc1ccccc1NC(=O)c1nnn(CC(=O)Nc2cccc(SC)c2)c1N,0.1,5.4,3.9,6.0*,7.6*,-2.2,14.6
COc1cc(/C=C2/SC(=S)N(Cc3ccccc3)C2=O)ccc1OS(C)(=O)=O,-2.5,-38.6,-12.1,-1.0,/,/,/
CCOC(=O)c1c(NC(=O)COC(=O)c2cnccn2)sc(C(=O)NC)c1C,/,-2.0,/,0.3,/,/,/
OC(c1cc(F)cc(Cl)c1)c1ncc(-c2ccccc2Cl)[nH]1 (stereo not drawn),/,/,/,23.8*,58.5*,3.7,24.0*
OC(c1ccccc1)(c1nc(-c2ccc(F)c(Cl)c2)cs1)C(F)(F)F (stereo not drawn),/,/,/,0.0,/,/,/
CCOP(=O)(OCC)C(Nc1cc(Cl)cc(Cl)c1)c1cccc(O)c1 (stereo not drawn),-15.3,-3.1,-24.4,2.1,/,/,/
O=C(/C(=C\c1ccccc1)c1nc2ccccc2[nH]1)c1ccc(Cl)cc1,-39.9,8.2,-2.9,9.7*,3.8,78.8*,-0.3
O=C(CN1C(=O)NC2(CCOc3ccccc32)C1=O)c1ccc(F)cc1 (stereo not drawn),/,5.8,/,-0.1,/,/,/
O=C(c1ccc(Cn2c(=S)[nH]c3ccc(N4CCOCC4)cc3c2=O)cc1)N1CCN(c2ccc(F)cc2)CC1,-16.6,24.3,-3.5,-0.4,/,/,/
COc1cc(Cn2c3ccc(NC(=S)NCc4ccc(C)cc4)cc3c(=O)n2C)ccc1F,/,/,/,7.9*,27.8*,1.4,16.4
CCc1ccc(-n2c(=S)sc3c(=O)n(-c4ccccc4)c(SCC(=O)O)nc32)cc1,-3.6,-0.8,4.5,1.1,/,/,/
O=[N+]([O-])c1ccc(NC(=S)NCCc2ccc(Cl)cc2)cc1,-0.6,3.2,-8.5,6.9*,13.1*,35.9*,47.3*
N#CC1=C2N=C(N)c3c(sc4c3CCCCC4)N2C2=C(C(=O)CCC2)C1c1ccccc1 (stereo not drawn),/,34.5,10.5,-0.1,/,/,/
C[C@H](O)[C@@H]1CN2CCc3c([nH]c4ccccc34)[C@@H]2C[C@@H]1N(C)C(=S)NCCc1ccccc1,/,/,/,7.8*,6.7*,6.4,10.5
COc1ccc(OC)c(N(CC(=O)NC2CCCCCC2)S(=O)(=O)c2ccc(C)cc2)c1,-5.4,16.9,-24.5,-0.5,/,/,/
COc1ccc(OC)c(C2C(C#N)=C(N)Oc3cc(C)[nH]c(=O)c32)c1 (stereo not drawn),2.7,-1.5,-2.5,13.2*,4.0,-3.9,0.5
CCOc1ccc(S(=O)(=O)c2c[nH]c3ccccc3c2=O)cc1,-10.4,-133.7,6.2,12.8*,24.2*,1.4,6.2
